Bioassay records from PubChem.
Sampled rows, rich in hits. Any-hit rate of the full collection: about 3%.
Wee1 stabilizer = Wee1 degradation inhibitors, primary screen, cell-based, HeLa, Wee1K328M-luciferase, luminescence; actives 1.2% (n = 220,000); HeLa Luc-Wee1K328M stability; 100% = proteasome inhibitor MG132 effect; AID 1321, 2008; Wee1-like protein kinase (Homo sapiens), P30291; reporter increase, % at 5 µM;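 active means activation above the mean of all tested compounds plus 3 SD, set per screening run, cut at about 8.8% in these data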;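 further: cells exposed to compound for 20 h before luminescence read; 0% = DMSO alone and 100% = MG132 at 30 µM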
Hsp70 activator = Hsp70 transcriptional activators, primary screen, cell-based, HeLa, Hsp70 promoter luciferase, luminescence, 10 µM; HeLa Hsp70 promoter luciferase reporter; scaled: vehicle 0, proteasome-inhibitor control 100%; activation, % at 10 µM; actives 0.04% (n = 200,000); AID 1203, 2008;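 active means activation above the mean across all tested compounds plus 3 SD, cutoff set per campaign, cut at about 5.5% in these data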;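 further: 100% = MG132 at 30 µM as the positive control and 0% = DMSO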
NPY2 pot ag = NPY-Y2 potentiators or agonists, primary screen, cell-based. Neuropeptide Y receptor type 2 (Homo sapiens), P49146. cells expressing NPY-Y2, potentiator/agonist read-out. activation, % at 3.6 µM. actives 0.45% (n = 220,000). AID 1359, 2008; in the data active means activation above about 27%;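 further: cells stimulated with NPY near EC25 plus isoproterenol at EC100; 0% = vehicle plus submaximal agonist and 100% = vehicle plus saturating agonist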
NPY-Y1 antag = NPY-Y1 receptor antagonists, primary screen, cell-based. HEK293-CNG Y1 cells, membrane potential fluorescence; NPY at EC95, then isoproterenol. inhibition, % at 3.6 µM. actives 1% (n = 200,000). AID 1040, 2008;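 active means inhibition above the campaign mean inhibition of all tested compounds plus 3 SD, cut at about 20% in these data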;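 further: 0% = DMSO wells given NPY plus isoproterenol and 100% = isoproterenol alone without NPY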
Target sequence (P25929 whole entry, looked up): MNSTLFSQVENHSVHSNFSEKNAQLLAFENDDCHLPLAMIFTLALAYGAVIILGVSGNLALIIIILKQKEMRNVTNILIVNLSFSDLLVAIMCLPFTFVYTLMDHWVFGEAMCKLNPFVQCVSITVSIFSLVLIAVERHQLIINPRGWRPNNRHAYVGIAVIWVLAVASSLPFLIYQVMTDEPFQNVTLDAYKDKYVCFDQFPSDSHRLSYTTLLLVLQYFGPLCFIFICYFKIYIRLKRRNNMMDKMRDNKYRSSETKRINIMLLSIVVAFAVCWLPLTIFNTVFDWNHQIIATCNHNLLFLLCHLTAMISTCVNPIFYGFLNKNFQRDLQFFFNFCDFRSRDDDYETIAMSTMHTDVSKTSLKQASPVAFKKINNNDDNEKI
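Test system – HEK293 Y1/CNG channel cell line · Also added – NPY agonist 25 nM, then isoproterenol 1 µM plus Ro 20-1724 25 µM · Compound dosing – one concentration, 3.6 µM, in 0.4% DMSO · Schedule – compound incubation 1 h at room temperature, readout 45 min post-stimulation · Technique – fluorescence, membrane potential probe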
NPY-Y1 PAM-ag = NPY-Y1 receptor potentiators or agonists, primary screen, cell-based | Neuropeptide Y receptor type 1 (Homo sapiens), P25929 | activation, % at 3.6 µM | NPY-Y1 expressing cells, potentiator/agonist activation | actives 0.37% (n = 220,000); in the data active means activation above about 33%, passing the limit was not always enough;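 further: cells stimulated with NPY at EC10 then isoproterenol at EC100; 0% = low agonist plus stimulus and 100% = saturating agonist plus stimulus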
NPY Y2 blocker = NPY-Y2 receptor antagonists, primary screen, cell-based. NPY-Y2 expressing cells, antagonist mode. inhibition, % at 2.7 µM. actives 0.99% (n = 140,000). AID 793, 2007; in the data active means inhibition above about 17%;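 further: 0% = vehicle with agonist challenge and 100% = reference antagonist with challenge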
* marks the source's active call; other numbers are inactive results; · = no result shown.

SMILES	Wee1 stabilizer	Hsp70 activator	NPY2 pot ag	NPY-Y1 antag	NPY-Y1 PAM-ag	NPY Y2 blocker
O=C1NC(=NCc2ccccc2)S/C1=C\c1ccccc1	-0.1	-0.1	-4.8	3.6	-21.0	1.3
Cc1ccc(C2=NNC(c3cccc(F)c3)S2)cc1 (stereo not given)	14.5*	-0.3	1.3	9.5	-25.4	·
COc1cc(NC(=O)c2cc3sccc3n2C)cc(OC)c1	9.0*	-0.2	-11.9	5.2	-10.4	1.9
Clc1ccc(C2=Nn3c(nnc3-c3n[nH]c4c3CCC4)SC2)cc1	2.5	0.3	-32.3	7.1	-36.1	10.3
COc1ccc(NC(=O)C2CC(=O)N/C(=N/N=C/c3ccco3)S2)cc1 (stereo not given)	9.4*	·	-17.6	·	-19.6	·
CC(NC(=O)COC(=O)c1ccc([N+](=O)[O-])s1)c1ccccc1 (stereo not given)	8.9*	-0.4	2.5	3.0	-3.1	0.5
CN1CCN(CC(=O)N/N=C\c2c[nH]c3ccccc23)CC1	0.2	-0.4	4.7	-0.7	-23.2	1.7
CC(=O)Nc1ccc(S(=O)(=O)Nc2ccc(S(=O)(=O)N3CCCC3)cc2)cc1	9.2*	-0.6	0.3	1.8	16.0	-1.0
Cc1cc2nc(-c3ccccn3)c(-c3ccccn3)nc2cc1C	9.3*	·	3.6	·	6.7	·
COc1ccc(OCc2nc3ccccc3n2C(C)C)cc1	0.4	0.2	-8.1	-1.5	2.1	·
Cc1ccc(S(=O)(=O)NCc2ccc(C(=O)NCCN(Cc3ccccc3)C(C)C)cc2)cc1	0.3	-0.3	-1.1	1.1	-1.6	·
O=C(/C=C/c1ccc2c(c1)OCO2)NCCSCc1ccc(Cl)cc1	2.8	-0.4	-16.2	37.3*	-37.4	22.6*
O=C(Nc1ccccc1)/C(=C\c1cccs1)NC(=O)c1ccccc1	-1.3	-0.1	-8.6	4.4	-15.1	5.1
Cc1cc(C(=O)NC2=NCCS2)cs1	1.8	0.0	12.4	-1.5	-1.6	0.2
COc1ccc(/C(O)=C/C(=O)C(=O)NNC(=O)C(O)(c2ccccc2)c2ccccc2)cc1	-2.7	-0.4	102.8*	-11.9	110.9*	2.5
CCOc1ccccc1C(=O)Nc1ccsc1C(=O)OC	2.9	-0.1	-22.9	21.4*	-27.6	19.7*
c1ccc2c(NCC3CCCO3)nc(N3CCOCC3)nc2c1 (stereo not given)	-1.3	-0.1	-1.8	-1.1	3.8	·
CCCC1C2C(=O)N(c3ccccc3OCC)C(=O)C2ON1c1ccccc1 (stereo not given)	1.7	-0.5	-18.1	1.1	-11.8	3.6
CC(C)OC(=O)CSc1nc(-c2ccc(F)cc2)cc(C(F)(F)F)n1	-1.1	-0.3	-0.6	28.2*	-39.0	24.8*
CCOC(=O)C1=C(C)N(C)C(C)=C(C(=O)OCC)C1c1ccc(C(=O)OC)cc1	-0.3	0.1	-13.3	35.1*	-15.1	24.8*
CC(NC(=O)c1sc2cc([N+](=O)[O-])ccc2c1Cl)C(C)(C)C (stereo not given)	9.0*	-0.2	6.8	-2.9	-9.7	4.9
CCOP(=O)(OCC)C(NC(=O)Nc1ccc(C)cc1)C(N)=O (stereo not given)	3.4	·	11.5	·	2.2	·
Cc1ccc(C(C(=O)NC2CCCC2)N(Cc2ccc3c(c2)OCO3)C(=O)Cc2cccs2)cc1 (stereo not given)	-1.6	-0.4	8.7	14.7	-19.0	22.2*
Oc1ccc2oc3c(c2c1C=NCc1ccncc1)CCCC3	24.9*	·	3.4	·	9.0	·
O=C(c1ccc(Br)cc1)c1cc([N+](=O)[O-])ccc1N1CCCCC1	0.7	1.0	-11.4	37.7*	-6.3	17.3*
SMILES	Wee1 stabilizer	Hsp70 activator	NPY2 pot ag	NPY-Y1 antag	NPY-Y1 PAM-ag	NPY Y2 blocker
O=C(CSc1nnc(-c2ccc(Cl)cc2)n1Cc1ccco1)NCc1ccc2c(c1)OCO2	-1.2	-0.5	-17.6	41.9*	-24.1	40.9*
Cn1c(=O)[nH]c(=O)c2c1nc(N/N=C/c1ccncc1)n2Cc1ccc(Cl)cc1	-3.9	·	-24.5	·	-1.0	·
CCOC(=O)c1c(C)oc2ccc(O)c(CN3CCCCC3)c12	-1.4	-0.2	-9.8	26.9*	-32.4	22.3*
O=C(c1ccc(-c2ccc([N+](=O)[O-])cc2Cl)o1)N1CCOCC1	10.8*	0.1	-12.3	3.7	7.0	·
CC(=O)N(C)c1ccc(NS(=O)(=O)c2cc(Cl)ccc2Cl)cc1	-3.3	-0.2	-28.9	21.1*	-12.3	·
COC(=O)Cc1c[nH]c2ccc(OCC(O)CNC(C)C)cc12 (stereo not given)	-0.5	-0.2	88.1*	-14.2	101.3*	0.0
O=C(CSc1nc2ccccc2c(=O)n1NC(=O)c1ccccc1)c1ccc(Cl)cc1	9.3*	-0.2	-2.5	12.4	-18.2	7.2
CCOc1ccccc1NC(=O)Nc1ccc(CC#N)cc1	10.3*	·	-7.7	·	7.3	·
O=C(CSc1nc(-c2ccc(F)cc2)cc(C(F)(F)F)n1)NCCN1CCOCC1	0.2	0.0	-6.3	-1.5	-13.8	0.1
CCn1c(SC(=O)NC2CCCCC2)nnc1-c1cccs1	2.0	-0.2	-3.7	2.6	-20.1	2.7
NC(=O)c1ccsc1NC(=O)CSc1ccccc1F	3.2	-0.1	-1.4	-1.3	13.4	1.6
O=[N+]([O-])c1ccc(C2CCCC/C2=N/OCc2ccccc2F)c([N+](=O)[O-])c1 (stereo not given)	4.2	-0.1	-31.7	21.1*	-33.6	18.5*
O=C(c1ccccc1)c1ccccc1N/C=C/c1nnnn1-c1ccccc1	-2.5	-0.2	-25.6	8.9	-17.1	3.2
COCCn1c(=S)[nH]c2cc(C(=O)N3CCc4ccccc43)ccc2c1=O	10.8*	-0.3	-2.9	-2.1	0.9	2.8
COc1ccccc1CNc1ncnc2c1nnn2Cc1ccccc1	-3.9	0.5	11.4	11.0	18.7	11.7
CC(=O)NCCc1c[nH]c2ccc(OCC(O)CNC(C)(C)C)cc12 (stereo not given)	-1.6	·	57.3*	·	81.4*	·
O=C(c1ccc(CSc2nc3ccncc3[nH]2)cc1)N1CCN(c2cccc(Cl)c2)CC1	2.3	-0.1	36.1*	1.5	50.0*	-1.1
COc1ccc(S(=O)(=O)N2CCC(C(=O)NCCC3=CCCCC3)CC2)cc1OC	-0.3	-0.3	-8.1	-4.9	4.1	-0.8
Cc1cccc(OCCC(=O)Nc2nnc(C)s2)c1	-3.2	-0.2	10.3	4.2	-18.4	·
Cc1cc(=O)oc2cc(OCC(O)CN3CCN(c4ccccc4)CC3)ccc12 (stereo not given)	-2.3	0.1	2.4	0.2	-17.4	4.4
